CYP2C9 act: human CYP2C9 activators, primary screen, biochemical, luminescence | actives 1.4% (n = 96,000) | recombinant CYP2C9, luciferin-H conversion; stronger effect = higher value; factor 1 = untreated enzyme, 0 = blocked | activation factor at 5 µM | AID 1024, 2008 | Cytochrome P450 2C9 (Homo sapiens), P11712;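 active = activation factor of 2 or more for CYP2C9 at a 5 µM dose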;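 note: 0 = sulfaphenazole-blocked wells and 1 = vehicle-only wells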
Cav32 inh: Cav3.2 calcium influx blockers – cell-based, Fluo-4 calcium fluorescence, FDSS, MLSMR library, primary screen. AID 449739, 2010. B-score at 10 µM. actives 4% (n = 100,000). Cav3.2-expressing cells; stronger effect = lower value;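 active = single-dose well whose peak fluorescence ratio is a statistical outlier from its plate by either plate-standardised score or position-corrected B-score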
Target sequence (O95180 whole entry, looked up): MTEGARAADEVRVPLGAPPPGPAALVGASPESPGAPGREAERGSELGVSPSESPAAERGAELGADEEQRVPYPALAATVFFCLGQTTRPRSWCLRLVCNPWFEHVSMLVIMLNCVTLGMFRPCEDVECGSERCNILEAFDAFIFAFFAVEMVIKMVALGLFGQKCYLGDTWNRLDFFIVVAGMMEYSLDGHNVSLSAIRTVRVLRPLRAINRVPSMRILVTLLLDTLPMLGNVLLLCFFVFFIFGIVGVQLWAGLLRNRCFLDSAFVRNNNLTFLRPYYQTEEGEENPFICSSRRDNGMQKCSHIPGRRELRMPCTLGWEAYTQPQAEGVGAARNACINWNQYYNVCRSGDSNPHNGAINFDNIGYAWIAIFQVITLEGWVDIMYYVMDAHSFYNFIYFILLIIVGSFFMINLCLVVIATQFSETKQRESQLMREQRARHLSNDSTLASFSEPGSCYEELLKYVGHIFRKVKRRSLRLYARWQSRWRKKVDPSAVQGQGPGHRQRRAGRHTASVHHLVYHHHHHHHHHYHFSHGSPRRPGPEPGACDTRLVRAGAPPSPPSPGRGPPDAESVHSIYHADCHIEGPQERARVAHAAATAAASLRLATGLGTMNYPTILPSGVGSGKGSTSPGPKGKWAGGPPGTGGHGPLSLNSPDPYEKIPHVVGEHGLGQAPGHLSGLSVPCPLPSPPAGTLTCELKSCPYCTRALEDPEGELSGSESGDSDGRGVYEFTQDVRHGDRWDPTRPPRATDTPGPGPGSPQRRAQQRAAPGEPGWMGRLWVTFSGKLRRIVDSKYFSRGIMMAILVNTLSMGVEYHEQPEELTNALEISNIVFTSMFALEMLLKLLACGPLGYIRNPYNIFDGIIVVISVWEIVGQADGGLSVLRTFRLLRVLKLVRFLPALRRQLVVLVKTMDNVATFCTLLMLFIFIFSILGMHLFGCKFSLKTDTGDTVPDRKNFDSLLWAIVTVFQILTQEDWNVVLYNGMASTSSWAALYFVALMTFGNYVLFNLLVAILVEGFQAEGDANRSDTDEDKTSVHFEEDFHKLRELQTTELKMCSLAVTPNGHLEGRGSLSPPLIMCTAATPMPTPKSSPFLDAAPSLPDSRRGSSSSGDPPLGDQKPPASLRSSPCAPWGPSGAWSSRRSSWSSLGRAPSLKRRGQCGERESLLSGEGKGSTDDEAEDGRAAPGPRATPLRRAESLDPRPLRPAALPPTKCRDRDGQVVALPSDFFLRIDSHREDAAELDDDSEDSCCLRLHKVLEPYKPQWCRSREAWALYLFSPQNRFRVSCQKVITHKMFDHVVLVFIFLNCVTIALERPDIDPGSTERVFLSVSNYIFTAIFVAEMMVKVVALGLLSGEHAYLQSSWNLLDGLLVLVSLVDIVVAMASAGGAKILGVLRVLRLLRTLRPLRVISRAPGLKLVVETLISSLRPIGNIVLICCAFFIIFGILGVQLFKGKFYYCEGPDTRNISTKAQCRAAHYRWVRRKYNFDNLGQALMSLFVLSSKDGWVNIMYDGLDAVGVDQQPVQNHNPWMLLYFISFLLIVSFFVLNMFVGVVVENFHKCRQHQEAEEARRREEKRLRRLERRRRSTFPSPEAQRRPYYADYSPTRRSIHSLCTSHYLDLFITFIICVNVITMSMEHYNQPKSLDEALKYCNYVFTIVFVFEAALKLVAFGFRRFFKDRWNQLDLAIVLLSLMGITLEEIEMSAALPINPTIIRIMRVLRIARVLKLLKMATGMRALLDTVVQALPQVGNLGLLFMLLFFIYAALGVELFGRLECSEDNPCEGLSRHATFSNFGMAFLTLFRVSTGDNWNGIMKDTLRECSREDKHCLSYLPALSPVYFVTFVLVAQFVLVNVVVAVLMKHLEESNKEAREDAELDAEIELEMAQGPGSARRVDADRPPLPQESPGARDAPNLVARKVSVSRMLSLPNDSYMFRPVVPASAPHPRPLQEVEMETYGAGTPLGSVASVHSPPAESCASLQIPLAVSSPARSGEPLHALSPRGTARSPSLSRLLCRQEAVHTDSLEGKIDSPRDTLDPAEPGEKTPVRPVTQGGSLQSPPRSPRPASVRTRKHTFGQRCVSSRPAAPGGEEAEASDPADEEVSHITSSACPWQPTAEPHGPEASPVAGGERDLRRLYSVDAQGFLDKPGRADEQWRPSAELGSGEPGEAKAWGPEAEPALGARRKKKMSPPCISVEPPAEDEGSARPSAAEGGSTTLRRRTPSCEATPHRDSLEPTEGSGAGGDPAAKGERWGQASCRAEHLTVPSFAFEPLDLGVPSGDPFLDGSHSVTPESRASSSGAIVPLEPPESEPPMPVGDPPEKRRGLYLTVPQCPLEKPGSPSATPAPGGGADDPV
CYP2C19 act: human CYP2C19 activators, primary screen, biochemical, luminescence | recombinant CYP2C19, luciferin-H EGE luminescence; stronger effect = higher value; 0 = fully inhibited enzyme, 1 = untreated enzyme | activation factor at 5 µM | 96,000 tested, under 10 active | AID 1025, 2008;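 active = activation factor of at least 2 at 5 µM in the primary screen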;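 note: 0 = wells with 2.5 mM tranylcypromine and 1 = vehicle-only wells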
HIV Rev-RRE inh: HIV-1 Rev-RRE binding inhibitors, primary screen, biochemical, FRET, protein-RNA interaction | AID 704, 2007 | inhibition, % at 8 µM | actives 0.79% (n = 97,000) | Rev peptide-RRE RNA binding;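 active = inhibition above the screen-wide mean plus 3 SD, cut at about 35% in these data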;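 note: 0% = median DMSO wells and 100% = median Neomycin B control wells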
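Assay system: labelled RRE RNA duplex and labelled Rev peptide / Medium: HEPES pH 7.5 salt buffer with EDTA / Reagent: labelled Rev peptide / Schedule: 5 + 15 min at 25 °C / Signal: FRET, excitation 480 nm, emission 540 nm donor and 671 nm acceptor / Benchmarks: DMSO and neomycin B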
CYP2C9 inhib: blockers of cytochrome P450 2C9 activity – biochemical, luminescence, ADME assay, primary screen | P11712 | CYP2C9 Supersomes, luciferin-H conversion | inhibition, % at 5 µM | actives 20% (n = 96,000) | AID 777, 2007;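 active = blocking of liver enzyme CYP2C9 beyond about 50% at 5 µM, limit read from the data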
CYP2C19 inh: blockers of cytochrome P450 2C19 activity – biochemical, luminescence, ADME assay, primary screen; actives 21% (n = 96,000); AID 778, 2007; P33261; CYP2C19 Supersomes, luciferin-H EGE luminescence, 30 min; inhibition, % at 5 µM;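 active = CYP2C19 inhibition above a set limit at 5 µM in the primary screen, cut at about 50% in these data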;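 note: plate controls were negative control wells for no effect and 2.5 mM tranylcypromine positive control for full effect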
Starred values were filed as active, the others as inactive; . = not tested or not shown; [ ] = dose if it differs, or a comment. The list is not random: actives were taken first. Their share in the collection is about 27%.

SMILES | CYP2C9 act | Cav32 inh | CYP2C19 act | HIV Rev-RRE inh | CYP2C9 inhib | CYP2C19 inh
C=CCN1C(=O)C2(C(C(=O)OCC)=C(N)Oc3ccccc32)c2c1c1ccccc1oc2=O (stereo not drawn) | 0.5 | -0.457 | 0.8 | 9.7 | 53.1* | 20.6
Clc1cccc(CN2CCCCC2c2cccnc2)c1 (stereo not drawn) | 0.5 | -0.535 | 0.1 | 6.9 | 53.5* | 94.7*
CCC(=O)Nc1ccc(N2CCN(CC)CC2)c(Cl)c1 | 1 | . | 1 | 7.3 | 0.3 | 1.3
O=P(O)(O)C12CC3CC(CC(C3)C1)C2 | 0.4 | 0.762 | 0.6 | 9.8 | 62.3* | 44.6
C=CCn1c(O)c(C(CC)=NCc2cc(OC)cc(OC)c2)c(=O)[nH]c1=O | 0 | -0.374 | 0.5 | 1.3 | 95.1* | 46.1
COC(=O)C1=C(c2cccc(OC)c2OC)C[C@@H]2CC[C@H]1N2C(=O)NC1CC1 | . | 1.18 | . | . | . | .
c1cncc(C2CCCCN2Cc2ccc3c(c2)OCO3)c1 (stereo not drawn) | 0.8 | -0.234 | 0 | -0.5 | 19.8 | 97.4*
CCN(CC)CCN=Cc1c(O)n(C2CCCCCC2)c(=O)[nH]c1=O | 0.8 | -0.294 | 0.8 | 4.3 | 16.4 | 21.4
CCCSP1(=S)NCCCO1 (stereo not drawn) | 0.9 | 0.572 | 0.9 | 1.4 | 12.7 | 6.6
O=c1[nH]c(=O)n(C2CCCCC2)c(O)c1C=NCCCn1ccnc1 | 0.5 | -0.0831 | 0.4 | . | 50.4* | 61.0*
CCOC(=O)C1(c2ccccc2)CCN(CCC(C#N)(c2ccccc2)c2ccccc2)CC1 | . | -7.55* | . | . | . | .
CN1C(=O)/C(=C/c2ccc(N3CCCCCC3)o2)C(=O)NC1=S | . | -4.46* | . | 126.2*[fluorescence artefact?] | . | .
CN(C)C(=O)On1c(-c2ccccc2)nc2ccc(Cl)cc21 | 0.8 | 0.214 | 0.8 | 6.8 | 23.2 | 24.6
Oc1ccc(C2NCc3ccccc3-n3cccc32)cc1Cl (stereo not drawn) | 0.1 | -1.63 | 0 | 1.9 | 88.9* | 98.2*
COc1cc(C)c(CN2CCN(c3ccccc3)CC2)cc1C | 0.9 | -0.718 | 0.4 | 2.9 | 5.8 | 56.5*
CCOC(=O)N(C)c1ccc(C(O)(C(=O)OC)C(F)(F)F)cc1 (stereo not drawn) | . | 0.461 | . | -1.2 | . | .
CC(C)N1C(=O)CC2(CC[N+](C)(CCOC(=O)C(O)(c3ccccc3)c3ccccc3)CC2)C1=O (stereo not drawn) | 1 | 0.0349 | 1 | 19.0 | -3.1 | -2.7
Cc1nc2cc(C(F)(F)F)ccc2n1C1CCN(Cc2nnnn2Cc2cccs2)CC1 | 0.2 | 2.35 | 0.8 | . | 78.9* | 24.2
NC(=O)c1cn(C2OC(CO)C(O)C2O)c2ncnc(N)c12 (stereo not drawn) | . | -4.74* | . | . | . | .
CCOC(=O)c1ccc(N2C(=O)CC(N3CCC(C#N)(c4ccccc4)CC3)C2=O)cc1 (stereo not drawn) | 0.8 | 0.322 | 0.8 | 11.7 | 19.7 | 21.9
O=S1(=O)CC2(N3CCOCC3)CCCCC21 (stereo not drawn) | 1.1 | -0.802 | 1.1 | . | -10.7 | -8.2
Cc1cccc(-n2c(O)c(C=NCCCN3CCOCC3)c(=O)[nH]c2=O)c1C | 1.1 | 0.0123 | 1.1 | 1.9 | -7.2 | -13.6
Cc1cccn2c(=O)c3c(nc12)N1CCc2ccccc2C1C1(C3)C(=O)NC(=O)N(C)C1=O (stereo not drawn) | 1 | 0.0497 | 1 | 0.7 | 2.6 | -0.4
C=CCC1(CN2CCCC2=O)C(=O)NC(=O)NC1=O | 0.9 | 0.0844 | 0.9 | 4.3 | 12.7 | 9.8
CCC(CC)C1C(C#N)=C(N)Oc2c1c(=O)oc1ccccc21 (stereo not drawn) | . | -0.00671 | . | 13.6 | . | .
CN(C)CCN=Cc1c(O)n(CCC2=CCCCC2)c(=O)[nH]c1=O | 0.8 | 1.02 | 0.7 | 2.8 | 16.3 | 28.1

Screens as filed in PubChem BioAssay.
